Reference: the EternaBench riboswitch data

Test system: MS2 coat protein
Assay: apparent Kd, MS2 coat protein; higher = weaker binding; RNA-MaP array; FMN 200 µM where present
Procedure, shortened: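 Stalled E. coli RNA polymerase transcribed the designs on Illumina sequencing-chip clusters. SNAP-549-labelled MS2 coat protein was titrated from 0.7 or 1.5 nM, doubling to 3 µM, without and then with constant ligand, in 100 mM Tris-HCl pH 7.5, 80 mM KCl, 4 mM MgCl2, BSA, DTT, yeast tRNA and Tween-20. Per-cluster binding curves were fitted to green signal normalised to red-channel RNA signal and control-cluster median Fmax. The apparent Kd is the median of the filtered fits.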

[1] = designed as: ON switch for flavin mononucleotide, no ligand
[2] = ligand present: flavin mononucleotide, designed as: ON switch for flavin mononucleotide
[3] = designed as: OFF switch for flavin mononucleotide, no ligand
[4] = ligand present: flavin mononucleotide, designed as: OFF switch for flavin mononucleotide

Sequence | apparent Kd [1] [nM] | apparent Kd [2] [nM] | apparent Kd [3] [nM] | apparent Kd [4] [nM]
GGUCCAUUAUGAGGAUAUGGCACCUUAUUGGUGCCAGAAGGCAUAUGUCUUCACAUGAGGAUCACCCAUGUAAUAAAUUGGACC | 17.4 | 19.5 |  | 
UGUUAUUAGACAGGAUAUUGAAUGUUAAGUAUUAACAUGAGGAUCACCCAUGUAUUUGAUUGGUACAAGAAGGGUCAUGUUCCU | 431 | 649 |  | 
CCUGUAAUCCUAUAGGCUUGUUACAUGAGGAUCACCCAUGUCAAGGAUAUAACGUUAAGCUCAUGUUAGAAGGUGACAUGUGGU |  |  | 164 | 58.6
CCGUGGCAAGGAUAUACAUAGGAGAGGAAGGCAAGAGGAGGACAUGAGGAUCACCCAUGUAGAAGGUGCAGAUC |  |  | 73.8 | 67.8
ACAUAAAUUCGAGGAUAUCGGUGAUAUAAUUUACGAGAAGGCGAUAAUUGUUAUAAACUUAUAGACAUGAGGAUCACCCAUGUA | 32.1 | 31.9 |  | 
AAGAAGUGAGGAUAUGCAGUGGCCUGUAGACGCAAGCACUUGUAGAAGGCACAUGAGGAUCACCCAUGUUUAAA |  |  | 35 | 32.8
GAUCCGUCUGUUAGGAUAUGCUUUGGGCUUCCGCAGUAGAAGGAACAUGAGGAUCACCCAUGUCCGAUGCCGUC |  |  | 33.4 | 43
CGGUCGAUGUAAGGAUAUCGACUGGAUAACAGUCGAGAAGGUACAUGAGGAUCACCCAUGUAAUCCAAUAAUAAAUAACGACCG |  |  | 11.4 | 23.2
UGUCGGAGCAGAGGAUAUAUACAUGAGGAUCACCCAUGUAAAGAUCAAAGCUGGAAACAGCAAGUAUAGAAGGCUGCUCCGACA |  |  | 120 | 295
GGUACUCAAAGAGUACCAAUACGAACAUGAGGAUCACCCAUGUAGGAUAUGCUACUCAAAGAGUAGCAGAAGGACAUGUGCCUG |  |  | 17.9 | 95.1
CUUGUACAUGAGGAUCACCCAUGUUAGGAUAUCUCGCCGUCGGCUUGCCGACGGUAUUAGAGAAGGGACUUGGG |  |  | 56 | 33
UAAAAGUCAGGAUAUGCGAAGGCGUCUGAUAGACGAGGCUAGCAGAAGGGACAUGAGGAUCACCCAUGUGAAAU |  |  | 51.8 | 138
ACAUGAGGAUCACCCAUGUAUACAUAGGAUAUUGAGGAUCAGGGAUGUUUUACAGGAUAUGUCUACAAGAAGGAUGCAAGUAAA | 35.6 | 30 |  | 
GGGUACAUCGGAGGAUAUCAUGUAAAUACAUGAGGAUCACCCAUGUCGAUGGAGACAUCGUAGAUUGAGAAGGCCGAUGUACCG | 9.85 | 5.37 |  | 
AACUGACGACGUCAGUUGCGUAGGCAGGAUAUACAUGAGGAUCACCCAUGUGCAUGAUGCUACGAGUAGAAGGGCCGAGGCGAU |  |  | 6.15 | 11.2
GCAAAGCCUGACAUGAGGAUCACCCAUGUUAGAUUGUUAUGUCAGGAUAUUGUCUAGCAACUAGACAAGAAGGGAUGCUCUGCC | 377 | 194 |  | 
UCGCCAGGUACAGGAUAUGUGGAUCGGUCAAGUAACUCGCCGAACAUGAGGAUCACCCAUGUAUCACAGAAGGGUGCCUCAAAG | 223 | 10.8 |  | 
AUAUUGUGAGGAUAUGAACUUAGUAUCGAAAGAUACUAACUUCAGAAGGCACAUGAGGAUCACCCAUGUUUCUC |  |  | 72.3 | 689
UCUUACUGAGGAUAUACUUAGAUUUACAUGAGGAUCACCCAUGUUCCUCUAUGUAUAUAUGUAGAAGGCAGAAGUU |  |  | 25.4 | 158

Sequence | apparent Kd [1] [nM] | apparent Kd [2] [nM] | apparent Kd [3] [nM] | apparent Kd [4] [nM]
CGCAUGCGUAGUAUUAGUUGCUGACAGGAUAUGACAUGAGGAUCACCCAUGUGAAAUAAGAAGAGUCAGAAGGGUCACGAUGCG |  |  | 16.8 | 9.58
AAAAGGGCAGGAUAUACAUGAGGAUCACCCAUGUGAAAAAAAAAAAAAAAAAAAAAGUGUAGAAGGGUCAAAAA |  |  | 74 | 76
CGGAUGUGAGGAUAUACAUGAGGAUCACCCAUGUGAGCCAGCUAGCUGACUGGCUCGUGUAGAAGGCACGUCUG |  |  | 15.5 | 28.9
UUUAAUUAGUAAGGAUAUACUAGUGAUUAACUUGUAGAAGGUACAGUCUUAUGUAUAACAAAUUAACAUGAGGAUCACCCAUGU | 9.54 | 8.3 |  | 
UUGCGGUCAGGAUAUGCAUGGCGGGACUUGCGUCGUGGCGUGGAGAAGGGACAUGAGGAUCACCCAUGUGGAGG |  |  | 97.1 | 99.3
AGCUUCGGUGUCAGGAUAUGGGAAAGGGAACUUACCCAGAAGGGACAUGAGGAUCACCCAUGUGGCUUGACAUG |  |  | 45.3 | 109
AGCCGCUUAGGAUAUACCUAGAUUCUUCCGCGCUGUACGGUACAUGAGGAUCACCCAUGUAGAAGGAGGUGGCA |  |  | 23.5 | 29.7
UAGCAGUAGGGAGGAUAUGCGAAAGGAAGGCCCGCAGAAGGCCUUACAUGAGGAUCACCCAUGUAGGAUGCCUGGGUGGUGCCC |  |  | 13.8 | 20.3
UCAUAUAUACAAGGAUAUCAAUUAUUUAUACAUCCUACAUGAGGAUCACCCAUGUUUUUAUAUUUUGAGAAGGUGUAAUGUCUU | 21.1 | 27.5 |  | 
AGGAAGUGAGGAUAUGCAGUGGCCUGUAGACGCAAGCACUUGUAGAAGGCACAUGAGGAUCACCCAUGUUUAAA |  |  | 35.8 | 34.2
GCGGAGGGUACAGGAUAUCGUCCUUAGUUGGUACGAGAAGGGUAGCGCUGCCACAUGAGGAUCACCCAUGUGCCCAAACUAAAA | 159 | 201 |  | 
GCACGAUCCUCAGGAUAUCACUGAAACAUGAGGAUCACCCAUGUGCGCAGAUGAGAAGGGAGGACUCCGUCUGACUAAAAGUUA | 113 | 9.95 |  | 
AUGACUCGUGUUAGGAUAUCUUCGGCGUGGCUGAUGGAGAAGGGACAUGAGGAUCACCCAUGUAUCCUGGUCGG |  |  | 71.3 | 123
CAGUACUGAGGAUAUACAUGAGGAUCACCCAUGUGUCCUGGCUAGGAUACUAGCAAAGGUAGAAGGCAGUACUG |  |  | 16.6 | 125
GGAGAGGAAACAUGAGGAUCACCCAUGUGAGUGGUCCGAAUAUAGGAUAUCCACACGAGAAGUGUGGAGAAGGAUAACCUCUCC |  |  | 73 | 90.2
AAAAAGUCAGGAUAUGGCAAAGGUCACGAAAGUGACAAAGGCUAGAAGGGACAUGAGGAUCACCCAUGUAAAAA |  |  | 29 | 32.4
AAUAACAGAGGAUAUACUGUUUUAUGUGUUUGUUAUUUUAAACAUGAGGAUCACCCAUGUAGAAGGCUGAAUGA |  |  | 21.5 | 24.5
UUAAUGUGAGGAUAUCAGGUGUGAUAGAGUAAUGGUAAAUCUGAGAAGGCACAUGAGGAUCACCCAUGUUCUUC |  |  | 23 | 33.8
AAAAAACAUGAGGAUCACCCAUGUCGAAAGACGUGAGGAUAUGUACAGACUUCGGUCUGUACAGAAGGCAUGUCAA | 94 | 20.2 |  | 

Sequence | apparent Kd [1] [nM] | apparent Kd [2] [nM] | apparent Kd [3] [nM] | apparent Kd [4] [nM]
AUGUUACAUGAGGAUCACCCAUGUGAGGAUAUGUGUACCGGUAAAAAAGUGAUUGGCCACAGAAGGCAUUUGGA |  |  | 33.2 | 35.7
GGCUGGCAGCUAGGAUAUGGGCGGUCACAUGAGGAUCACCCAUGUCAACAUCAAAACCAGAUUAACCAGAAGGAGCUGCGGAUU | 32.7 | 502 |  | 
AAUCCACAUGAGGAUCACCCAUGUGAGGAUAUGAUACUAUGUACUUCGGUACAUAGUAUCAGAAGGCACAUAAA |  |  | 24.1 | 81
ACCAGGGAUUCAGGAUAUAUUAGCCGAGGCCGCGUAGAAGGGAAAUCCUGACAUGAGGAUCACCCAUGUCGACCCGCCUUCCAA | 43.3 | 41.9 |  | 
CUCCGUGGCGAGAAGGGCGGGAUUUUAGGUUCUGUAGGAUAUCGAAACAUGAGGAUCACCCAUGUAUUGAUCGGGUGCAGUGUG |  |  | 22 | 23.2
UCAAUUCUGACAUCCUUAUUACAUGAGGAUCACCCAUGUUGUGAGGAUAUCCCAACCCACGGUCAGGAGAAGGCACAUAGAGGG |  |  | 5.5 | 5.9
AAAUAACAUGUAGGAUAUCCAGCAUUGACCAUCGGAGAAGGACAUGAGGAUCACCCAUGUACCGAUACAAUGGAAUAAGGGAAU |  |  | 16 | 17.9
UACCGCGACAACACGGUAUCACAUGAGGAUCACCCAUGUUCACAGGAUAUGCGAUAGCCAACGAAGCAGAAGGGUGAUUACUUA | 37.3 | 263 |  | 
UGCUGUGUCAGAGGAUAUACUCUAAUAAUCCAUUGCAAAUAGCGAUGGACAUGAGGAUCACCCAUGUAGAAGGCUGGCACAGCA |  |  | 70.2 | 152
AACAAGUUAGGAUAUGCUGCUCGUCACAAAAGUGAUGAGUAGCAGAAGGAACAUGAGGAUCACCCAUGUAAAGA |  |  | 29.3 | 23.7
CAUGACGAAGGAUAUACAUGAGGAUCACCCAUGUGGUCAUGGAAUUACGUGUUCUCGCGUAGAAGGUUGUAGAG |  |  | 11.3 | 12.8
GUGACGAAUGUAGGAUAUGCUGAGGAUAACUCAGCAGAAGGACAUGAGGAUCACCCAUGUACUAAUAGUGAUAAUAAACGUCAC |  |  | 14.8 | 82.5
CCUCCACAUGAGGAUCACCCAUGUCAGGAUAUCGCGCGCGCGUUUUCGGUCUUUCGCGCGAGAAGGGACGACUG |  |  | 34.4 | 54.5
UUUAUGUCAGGAUAUGAUUAGAUCUACUUUUGUAGAUCUAAUCAGAAGGGACAUGAGGAUCACCCAUGUUUUUU |  |  | 44.8 | 252
CAGAGGAUGUAAGGAUAUCGUCAGGAUAACUGACGAGAAGGUACAUGAGGAUCACCCAUGUAUAUGAAAGAUAAUAAACCUCUG |  |  | 13.5 | 18.8
CUUGUGUUAGGAUAUGCGCCCUGAAGAAGCAGGGCCAGAGAGCAGAAGGAACAUGAGGAUCACCCAUGUGUGAC |  |  | 60.3 | 51.2
GCCGUACAUGAGGAUCACCCAUGUCAGGAUAUUUAGCACUCGGAAUUUCCGAGAGGUCAAAGAAGGGACAUUGC |  |  | 17.5 | 26.9
UUAUUCUAUAUAGGAUAUUGAUGUAAUUUAUUUCAAGAAGGAUAUACAUGAGGAUCACCCAUGUUGGAUAGGGUUAGUUUGUUU | 81.1 | 91.1 |  | 
